Columns and labels:
Format in all cases: functional
K562 = experiment: Antiproliferative activity against human leukemia K562 cell line
Outline: (§1)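 Part of the NCI ~60 human tumor cell line panel screen. Each compound was tested at five concentrations in 10-fold dilutions from 10^-4 to 10^-8 M. GI50 is read from dose-response curves as the molar concentration giving 50% inhibition of net cell growth, and is also reported as pGI50 (-log molar).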

NCI-H23 = experiment: Antiproliferative activity against human lung NCI-H23 cell line; outline: as §1
SW-620 = experiment: Antiproliferative activity against human colon SW620 cell line; outline: as §1
SF-268 = experiment: Antiproliferative activity against human CNS SF268 cell line; outline: as §1
UACC-62 = experiment: Antiproliferative activity against human melanoma UACC62 cell line; outline: as §1
SN12C = experiment: Antiproliferative activity against human renal SN12C cell line; outline: as §1
MCF7 = experiment: Antiproliferative activity against human breast cancer MCF7 cell line; outline: as §1

Compound | GI50 (K562) | GI50 (NCI-H23) | GI50 (SW-620) | GI50 (MCF7) | GI50 (SF-268) | GI50 (UACC-62) | GI50 (SN12C)
O=C(Oc1cccc(Cl)c1)c1ccccc1Nc1ccnc(C(F)(F)F)c1 | 3.24 µM | 2.4 µM | 4.37 µM | 4.79 µM | 3.02 µM | 2.04 µM | 2.95 µM
O=C(Oc1ccccc1Cl)c1cccnc1Nc1ccnc(C(F)(F)F)c1 | 4.57 µM | 8.71 µM | 3.72 µM | 3.63 µM | 10 µM | 6.17 µM | 4.07 µM
O=C(Oc1cccnc1)c1cccnc1Nc1ccnc(C(F)(F)F)c1 | 5.13 µM | 6.31 µM | 5.5 µM | 2.69 µM | 5.62 µM | 5.75 µM | 6.46 µM
O=C(Oc1ccc(Cl)cc1)c1ccccc1Nc1ccnc(C(F)(F)F)c1 | 3.63 µM | 2.82 µM | 6.61 µM | 3.72 µM | 4.37 µM | 2.63 µM | 2.95 µM
O=C(Oc1ccc(Cl)cc1Cl)c1ccccc1Nc1ccnc(C(F)(F)F)c1 | 3.02 µM | 3.55 µM | 4.57 µM | 3.63 µM | 3.09 µM | 2.29 µM | 3.02 µM

The next compounds have a lower GI50 (K562) than those just listed; values first:

GI50 (K562) | GI50 (NCI-H23) | GI50 (SW-620) | GI50 (MCF7) | Compound | GI50 (SF-268) | GI50 (UACC-62) | GI50 (SN12C)
0.0513 µM | 0.257 µM | 0.363 µM | 0.282 µM | O=C(Oc1ccccc1Cl)c1ccccc1Nc1ccnc(C(F)(F)F)c1 | 2.24 µM | 0.309 µM | 0.331 µM
0.0427 µM | 0.0363 µM | 0.0407 µM | 0.0457 µM | O=C(Oc1cccnc1)c1ccccc1Nc1ccnc(C(F)(F)F)c1 | 0.331 µM | 0.288 µM | 0.0708 µM
2.69 µM | 20 µM | 8.13 µM | 33.9 µM | O=C(Oc1ccccc1Cl)c1ccccc1Nc1cccc(C(F)(F)F)c1 | 20.4 µM | 17 µM | 23.4 µM
0.741 µM | 2.04 µM | 4.07 µM | 7.24 µM | COc1cccc(OC(=O)c2ccccc2Nc2ccnc(C(F)(F)F)c2)c1 | 4.68 µM | 3.09 µM | 5.37 µM
2.4 µM | 2.57 µM | 4.57 µM | 4.68 µM | O=C(Oc1c(Cl)cc(Cl)cc1Cl)c1ccccc1Nc1ccnc(C(F)(F)F)c1 | 3.89 µM | 1.74 µM | 3.09 µM

— ChEMBL document CHEMBL1141187, “New potential anticancer agents based on the anthranilic acid scaffold: synthesis and evaluation of biological activity” (2005)
